Data published in ChEMBL document CHEMBL4715770, “Inhibition of Low Molecular Weight Protein Tyrosine Phosphatase by an Induced-Fit Mechanism” (J Med Chem, 2016).

Columns and labels:
[1] = target: T1, Tyrosine-protein phosphatase non-receptor type 22 (Homo sapiens, UniProt Q9Y2R2); test: Inhibition of His-tagged LYP (unknown origin) expressed in Escherichia coli BL21 cells using para-nitrophenyl phosphate as substrate incubated for 5 to 10 mins by microplate reader based spectrophotometric analysis
T1 sequence (Q9Y2R2 whole entry): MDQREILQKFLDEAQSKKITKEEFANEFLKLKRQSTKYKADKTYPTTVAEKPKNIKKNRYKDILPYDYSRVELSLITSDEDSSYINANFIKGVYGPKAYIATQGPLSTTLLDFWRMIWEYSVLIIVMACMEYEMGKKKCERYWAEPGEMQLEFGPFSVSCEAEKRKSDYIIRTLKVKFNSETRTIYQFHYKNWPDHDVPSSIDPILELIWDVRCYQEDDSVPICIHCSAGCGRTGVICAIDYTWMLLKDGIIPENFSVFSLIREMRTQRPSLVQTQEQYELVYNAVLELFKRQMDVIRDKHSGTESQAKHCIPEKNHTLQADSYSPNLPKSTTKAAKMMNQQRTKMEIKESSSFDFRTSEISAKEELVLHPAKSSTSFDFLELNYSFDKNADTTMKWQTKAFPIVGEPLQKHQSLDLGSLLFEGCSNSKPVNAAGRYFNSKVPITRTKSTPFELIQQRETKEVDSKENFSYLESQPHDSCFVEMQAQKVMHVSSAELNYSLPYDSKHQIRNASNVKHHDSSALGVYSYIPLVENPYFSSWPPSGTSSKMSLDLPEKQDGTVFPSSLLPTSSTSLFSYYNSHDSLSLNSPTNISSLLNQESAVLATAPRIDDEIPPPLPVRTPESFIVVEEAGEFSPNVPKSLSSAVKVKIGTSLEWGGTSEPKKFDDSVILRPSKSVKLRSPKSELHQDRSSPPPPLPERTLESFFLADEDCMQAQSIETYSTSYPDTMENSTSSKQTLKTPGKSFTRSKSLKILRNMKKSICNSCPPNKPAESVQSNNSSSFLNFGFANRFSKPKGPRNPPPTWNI

[2] = target: T2, Tyrosine-protein phosphatase non-receptor type 7 (Homo sapiens, UniProt P35236); test: Inhibition of His-tagged HePTP (unknown origin) expressed in Escherichia coli BL21 cells using para-nitrophenyl phosphate as substrate incubated for 5 to 10 mins by microplate reader based spectrophotometric analysis
T2 sequence (P35236 whole entry): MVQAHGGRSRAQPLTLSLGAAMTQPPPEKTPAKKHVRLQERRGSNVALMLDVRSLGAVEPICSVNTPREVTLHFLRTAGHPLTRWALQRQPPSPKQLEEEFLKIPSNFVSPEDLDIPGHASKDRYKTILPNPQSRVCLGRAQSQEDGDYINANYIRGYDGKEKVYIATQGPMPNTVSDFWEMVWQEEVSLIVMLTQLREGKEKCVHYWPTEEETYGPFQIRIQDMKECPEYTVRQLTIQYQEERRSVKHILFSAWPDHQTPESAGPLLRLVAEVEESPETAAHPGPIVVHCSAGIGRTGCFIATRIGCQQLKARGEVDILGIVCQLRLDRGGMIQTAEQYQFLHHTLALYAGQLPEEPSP

[3] = Inhibition of His-tagged PTP-H1 (unknown origin) expressed in Escherichia coli BL21 cells using para-nitrophenyl phosphate as substrate incubated for 5 to 10 mins by microplate reader based spectrophotometric analysis; design: species or system Homo sapiens
Procedure, shortened: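 Enzyme at 5-20 nM was added to substrate plus a range of inhibitor concentrations and run 5-10 min at room temperature. Quenched with 5N NaOH and p-nitrophenol read at 405 nm (ε 18,000 M-1cm-1), with a no-enzyme background correction. IC50 from curve fitting.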

[4] = target: T3, Tyrosine-protein phosphatase non-receptor type 12 (Homo sapiens, UniProt Q05209); test: Inhibition of His-tagged PTP-PEST (unknown origin) expressed in Escherichia coli BL21 cells using para-nitrophenyl phosphate as substrate incubated for 5 to 10 mins by microplate reader based spectrophotometric analysis
T3 sequence (Q05209 whole entry): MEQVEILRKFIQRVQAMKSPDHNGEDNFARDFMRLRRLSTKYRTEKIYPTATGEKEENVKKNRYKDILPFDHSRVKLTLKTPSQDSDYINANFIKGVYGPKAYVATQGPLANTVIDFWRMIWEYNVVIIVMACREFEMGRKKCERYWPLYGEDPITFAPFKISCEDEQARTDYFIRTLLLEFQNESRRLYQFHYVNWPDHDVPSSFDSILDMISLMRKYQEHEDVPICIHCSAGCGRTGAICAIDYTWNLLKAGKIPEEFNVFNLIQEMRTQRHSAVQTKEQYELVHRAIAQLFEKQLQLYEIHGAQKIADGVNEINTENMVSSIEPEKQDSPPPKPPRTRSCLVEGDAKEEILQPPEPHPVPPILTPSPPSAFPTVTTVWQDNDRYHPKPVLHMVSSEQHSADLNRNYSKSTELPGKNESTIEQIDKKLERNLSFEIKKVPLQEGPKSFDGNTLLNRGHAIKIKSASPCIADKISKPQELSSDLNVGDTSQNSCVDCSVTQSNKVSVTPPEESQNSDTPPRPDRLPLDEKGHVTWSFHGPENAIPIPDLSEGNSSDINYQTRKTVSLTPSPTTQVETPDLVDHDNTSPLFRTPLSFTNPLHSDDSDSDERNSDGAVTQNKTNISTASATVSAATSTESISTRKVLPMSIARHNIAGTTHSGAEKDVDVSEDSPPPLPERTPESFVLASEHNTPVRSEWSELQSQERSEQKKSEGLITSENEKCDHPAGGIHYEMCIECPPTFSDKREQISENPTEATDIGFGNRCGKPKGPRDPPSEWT

[5] = target: Receptor-type tyrosine-protein phosphatase F (Homo sapiens, UniProt P10586); test: Inhibition of His-tagged LAR (unknown origin) expressed in Escherichia coli BL21 cells using para-nitrophenyl phosphate as substrate incubated for 5 to 10 mins by microplate reader based spectrophotometric analysis
Chain of Receptor-type tyrosine-protein phosphatase F (P10586 whole entry): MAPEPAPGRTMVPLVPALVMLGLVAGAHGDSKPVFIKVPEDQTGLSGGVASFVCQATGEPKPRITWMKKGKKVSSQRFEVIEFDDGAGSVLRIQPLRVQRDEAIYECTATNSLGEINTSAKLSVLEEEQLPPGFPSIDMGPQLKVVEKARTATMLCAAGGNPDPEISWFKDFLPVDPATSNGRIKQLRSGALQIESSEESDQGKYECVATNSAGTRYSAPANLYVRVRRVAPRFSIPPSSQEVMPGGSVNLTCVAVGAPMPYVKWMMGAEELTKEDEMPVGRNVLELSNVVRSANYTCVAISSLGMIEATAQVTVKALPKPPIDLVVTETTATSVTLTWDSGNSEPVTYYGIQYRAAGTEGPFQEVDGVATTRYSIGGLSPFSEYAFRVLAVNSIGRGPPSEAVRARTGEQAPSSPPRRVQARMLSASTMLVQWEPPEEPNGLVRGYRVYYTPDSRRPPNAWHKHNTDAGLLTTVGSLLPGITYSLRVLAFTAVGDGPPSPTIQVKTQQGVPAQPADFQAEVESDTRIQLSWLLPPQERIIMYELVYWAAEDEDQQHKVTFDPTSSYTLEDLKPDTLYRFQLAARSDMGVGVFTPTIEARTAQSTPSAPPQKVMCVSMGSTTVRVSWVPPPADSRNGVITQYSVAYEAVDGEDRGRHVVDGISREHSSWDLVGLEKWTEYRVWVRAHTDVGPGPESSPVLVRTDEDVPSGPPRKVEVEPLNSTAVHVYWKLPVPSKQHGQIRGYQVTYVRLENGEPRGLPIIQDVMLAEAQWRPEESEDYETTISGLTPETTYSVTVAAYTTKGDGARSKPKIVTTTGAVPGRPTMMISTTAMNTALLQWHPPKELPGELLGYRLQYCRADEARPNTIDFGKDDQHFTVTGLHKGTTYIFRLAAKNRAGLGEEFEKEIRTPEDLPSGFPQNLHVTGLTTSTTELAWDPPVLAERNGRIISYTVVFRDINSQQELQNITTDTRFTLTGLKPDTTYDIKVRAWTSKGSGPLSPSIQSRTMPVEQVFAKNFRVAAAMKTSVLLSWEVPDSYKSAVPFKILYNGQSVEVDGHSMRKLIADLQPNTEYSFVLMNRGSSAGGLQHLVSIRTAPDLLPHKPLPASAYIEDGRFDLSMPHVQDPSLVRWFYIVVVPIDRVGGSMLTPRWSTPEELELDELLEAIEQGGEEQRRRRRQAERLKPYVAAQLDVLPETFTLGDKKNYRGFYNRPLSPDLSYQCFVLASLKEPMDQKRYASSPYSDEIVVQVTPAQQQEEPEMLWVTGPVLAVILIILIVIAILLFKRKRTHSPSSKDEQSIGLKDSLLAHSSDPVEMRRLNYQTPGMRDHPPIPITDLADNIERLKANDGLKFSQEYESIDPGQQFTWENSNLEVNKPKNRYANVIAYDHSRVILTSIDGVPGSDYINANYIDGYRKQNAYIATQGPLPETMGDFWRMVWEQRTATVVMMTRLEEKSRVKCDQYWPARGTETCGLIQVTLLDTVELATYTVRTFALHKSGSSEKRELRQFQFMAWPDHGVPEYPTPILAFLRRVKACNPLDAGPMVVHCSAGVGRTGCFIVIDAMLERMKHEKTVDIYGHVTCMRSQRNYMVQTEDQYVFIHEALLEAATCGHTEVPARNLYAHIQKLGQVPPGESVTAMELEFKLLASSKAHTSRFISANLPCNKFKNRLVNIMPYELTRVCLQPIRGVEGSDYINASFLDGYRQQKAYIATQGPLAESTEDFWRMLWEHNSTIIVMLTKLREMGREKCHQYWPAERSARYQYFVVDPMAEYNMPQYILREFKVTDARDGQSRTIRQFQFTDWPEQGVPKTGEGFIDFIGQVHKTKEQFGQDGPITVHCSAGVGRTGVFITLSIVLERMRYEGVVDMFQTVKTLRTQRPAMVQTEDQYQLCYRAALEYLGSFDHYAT

[6] = target: Receptor-type tyrosine-protein phosphatase alpha (Homo sapiens, UniProt P18433); test: Inhibition of His-tagged PTPalpha (unknown origin) expressed in Escherichia coli BL21 cells using para-nitrophenyl phosphate as substrate incubated for 5 to 10 mins by microplate reader based spectrophotometric analysis
Chain of Receptor-type tyrosine-protein phosphatase alpha (P18433 whole entry): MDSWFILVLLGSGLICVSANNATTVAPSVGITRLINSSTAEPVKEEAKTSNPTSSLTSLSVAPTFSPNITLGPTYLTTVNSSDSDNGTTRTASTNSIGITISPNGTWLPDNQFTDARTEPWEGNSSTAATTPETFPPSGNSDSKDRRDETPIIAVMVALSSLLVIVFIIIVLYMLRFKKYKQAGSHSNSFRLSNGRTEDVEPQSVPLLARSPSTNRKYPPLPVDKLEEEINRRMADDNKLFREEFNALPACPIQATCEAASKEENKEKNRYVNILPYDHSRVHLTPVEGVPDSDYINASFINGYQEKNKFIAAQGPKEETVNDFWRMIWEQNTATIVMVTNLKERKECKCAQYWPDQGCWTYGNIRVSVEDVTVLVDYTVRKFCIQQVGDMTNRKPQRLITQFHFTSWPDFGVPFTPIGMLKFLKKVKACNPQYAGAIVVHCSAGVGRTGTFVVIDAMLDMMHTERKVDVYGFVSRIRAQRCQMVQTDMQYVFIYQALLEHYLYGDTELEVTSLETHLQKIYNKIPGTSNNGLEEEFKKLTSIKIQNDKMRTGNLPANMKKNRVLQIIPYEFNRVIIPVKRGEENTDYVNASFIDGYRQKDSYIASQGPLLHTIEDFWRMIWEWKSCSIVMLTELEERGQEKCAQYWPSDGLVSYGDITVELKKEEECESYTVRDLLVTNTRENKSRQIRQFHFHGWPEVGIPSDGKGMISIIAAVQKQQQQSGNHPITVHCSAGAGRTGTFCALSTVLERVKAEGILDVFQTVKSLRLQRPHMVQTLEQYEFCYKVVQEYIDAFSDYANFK

[7] = target: Receptor-type tyrosine-protein phosphatase S (Homo sapiens, UniProt Q13332); test: Inhibition of His-tagged PTPsigma (unknown origin) expressed in Escherichia coli BL21 cells using para-nitrophenyl phosphate as substrate incubated for 5 to 10 mins by microplate reader based spectrophotometric analysis
Chain of Receptor-type tyrosine-protein phosphatase S (Q13332 whole entry, the tested form may be a part): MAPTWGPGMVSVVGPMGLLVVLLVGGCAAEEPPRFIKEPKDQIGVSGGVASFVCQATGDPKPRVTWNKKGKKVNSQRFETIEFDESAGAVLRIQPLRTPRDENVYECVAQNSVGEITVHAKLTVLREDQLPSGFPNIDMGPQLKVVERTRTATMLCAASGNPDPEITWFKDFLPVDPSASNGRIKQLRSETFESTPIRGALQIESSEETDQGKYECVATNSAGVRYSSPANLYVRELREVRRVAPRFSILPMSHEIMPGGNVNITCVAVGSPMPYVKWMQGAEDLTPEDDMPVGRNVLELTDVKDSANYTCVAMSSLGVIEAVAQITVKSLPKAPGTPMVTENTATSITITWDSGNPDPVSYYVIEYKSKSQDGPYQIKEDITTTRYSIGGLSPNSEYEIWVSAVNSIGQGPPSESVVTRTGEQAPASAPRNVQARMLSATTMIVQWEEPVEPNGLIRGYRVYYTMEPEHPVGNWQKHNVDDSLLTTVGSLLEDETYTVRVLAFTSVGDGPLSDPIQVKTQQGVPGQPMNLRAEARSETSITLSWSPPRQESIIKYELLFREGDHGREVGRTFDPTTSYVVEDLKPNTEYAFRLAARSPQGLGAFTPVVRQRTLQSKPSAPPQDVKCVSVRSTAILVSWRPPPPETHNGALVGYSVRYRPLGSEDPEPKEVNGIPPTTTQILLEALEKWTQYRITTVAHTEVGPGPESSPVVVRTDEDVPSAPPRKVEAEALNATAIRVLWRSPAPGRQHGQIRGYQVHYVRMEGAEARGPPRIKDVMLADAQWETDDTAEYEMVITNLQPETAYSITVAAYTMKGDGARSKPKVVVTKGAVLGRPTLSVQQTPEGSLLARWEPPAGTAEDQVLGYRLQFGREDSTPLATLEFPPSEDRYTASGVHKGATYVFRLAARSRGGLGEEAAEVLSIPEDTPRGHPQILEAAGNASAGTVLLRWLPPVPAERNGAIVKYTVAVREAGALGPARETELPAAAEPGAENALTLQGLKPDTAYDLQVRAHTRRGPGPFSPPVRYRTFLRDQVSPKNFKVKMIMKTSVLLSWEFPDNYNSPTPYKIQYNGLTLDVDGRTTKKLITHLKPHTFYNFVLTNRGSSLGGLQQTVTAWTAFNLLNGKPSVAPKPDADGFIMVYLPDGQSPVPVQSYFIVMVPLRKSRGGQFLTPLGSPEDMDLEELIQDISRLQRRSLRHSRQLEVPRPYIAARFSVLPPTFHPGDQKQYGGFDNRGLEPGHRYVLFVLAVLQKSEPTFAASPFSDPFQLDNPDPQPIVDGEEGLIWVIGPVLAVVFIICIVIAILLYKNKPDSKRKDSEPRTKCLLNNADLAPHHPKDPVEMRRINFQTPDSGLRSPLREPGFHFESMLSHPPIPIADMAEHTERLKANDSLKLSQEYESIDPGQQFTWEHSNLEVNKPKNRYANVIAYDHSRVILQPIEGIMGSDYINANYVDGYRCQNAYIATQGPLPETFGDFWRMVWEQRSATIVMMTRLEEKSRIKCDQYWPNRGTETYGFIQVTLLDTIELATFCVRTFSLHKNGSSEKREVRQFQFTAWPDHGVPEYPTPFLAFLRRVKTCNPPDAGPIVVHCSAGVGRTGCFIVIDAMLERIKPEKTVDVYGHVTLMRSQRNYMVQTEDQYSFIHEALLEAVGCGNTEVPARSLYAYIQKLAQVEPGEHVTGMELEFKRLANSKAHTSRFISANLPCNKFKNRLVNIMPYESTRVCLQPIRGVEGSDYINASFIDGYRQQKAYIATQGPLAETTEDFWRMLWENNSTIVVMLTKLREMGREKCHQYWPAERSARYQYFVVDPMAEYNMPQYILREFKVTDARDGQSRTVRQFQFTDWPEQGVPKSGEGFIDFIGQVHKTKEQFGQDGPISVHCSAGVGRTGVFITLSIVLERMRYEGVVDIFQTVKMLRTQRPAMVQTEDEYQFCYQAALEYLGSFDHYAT

[8] = target: T4, RNA polymerase II subunit A C-terminal domain phosphatase SSU72 (Homo sapiens, UniProt Q9NP77); test: Inhibition of His-tagged SSu72 (unknown origin) expressed in Escherichia coli BL21 cells using para-nitrophenyl phosphate as substrate incubated for 5 to 10 mins by microplate reader based spectrophotometric analysis
T4 sequence (Q9NP77 whole entry): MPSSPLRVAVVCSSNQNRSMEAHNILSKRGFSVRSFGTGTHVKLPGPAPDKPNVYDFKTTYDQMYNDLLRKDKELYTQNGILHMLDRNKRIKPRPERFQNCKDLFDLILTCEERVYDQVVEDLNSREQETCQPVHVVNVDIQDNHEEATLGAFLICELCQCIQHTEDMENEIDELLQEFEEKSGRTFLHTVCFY

Compound	IC50 [1]	IC50 [2]	IC50 [3]	IC50 [4]	IC50 [5]	IC50 [6]	IC50 [7]	IC50 [8]
O=C(Nc1cc(C(F)(F)F)cc(C(F)(F)F)c1)C(c1ccccc1)S(=O)(=O)O (stereo unspecified)	> 200 µM	94 µM	> 200 µM	66.9 µM	> 200 µM	> 200 µM	> 200 µM	83 µM
O=C(Nc1ccc(OCc2ccccc2)c(Cl)c1)C(c1ccccc1)S(=O)(=O)O (stereo unspecified)		> 200 µM	> 200 µM		> 200 µM	> 200 µM	> 200 µM	
Cc1c(Br)cc(NC(=O)C(c2ccccc2)S(=O)(=O)O)cc1Br (stereo unspecified)	> 200 µM	> 200 µM	> 200 µM		> 200 µM	> 200 µM	> 200 µM	> 200 µM
O=C(Nc1nc2ccc([N+](=O)[O-])cc2s1)C(c1ccccc1)S(=O)(=O)O (stereo unspecified)	> 100 µM	> 100 µM	> 100 µM	> 100 µM	> 100 µM	> 100 µM	> 100 µM	> 100 µM
O=C(Nc1ccc(-n2ccnc2)cc1)C(c1ccccc1)S(=O)(=O)O (stereo unspecified)	> 100 µM	> 100 µM	> 100 µM	> 100 µM	> 100 µM	> 100 µM	> 100 µM	> 100 µM
